ChEMBL document CHEMBL4049443, “Discovery of 2-[[2-Ethyl-6-[4-[2-(3-hydroxyazetidin-1-yl)-2-oxoethyl]piperazin-1-yl]-8-methylimidazo[1,2-a]pyridin-3-yl]methylamino]-4-(4-fluorophenyl)thiazole-5-carbonitrile (GLPG1690), a First-in-Class Autotaxin Inhibitor Undergoing Clinical Evaluation for the Treatment of Idiopathic Pulmonary …” (J Med Chem, 2017)
Active and inactive are the calls of the source. The rule behind the calls is not given here.

What was measured:
Mus musculus [1] = test: In vivo inhibition of ATX in C57BL/6Rj mouse assessed as time for maximum reduction in LPA 18:2 at 3 mg/kg administered as single dose via oral gavage by LC-MS/MS analysis; type: functional
Outline: (§1)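 Same single-gavage mouse study (female C57BL/6Rj, PEG 200/MC 0.5% vehicle, n = 3, bled predose and at 1, 3, 6, 24 h); vehicle control group. Plasma (10 μL) precipitated with methanol containing LPA 17:0 internal standard. LPA 18:2 read by LC−MS/MS as peak-area ratio to LPA 17:0. % reduction = 100 − (LPA at time t / mean vehicle LPA at time t × 100).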

[2] = Cmax in C57BL/6Rj mouse at 30 mg/kg administered as single dose via oral gavage up to 24 hrs by LC-MS/MS analysis; type: ADME, organism-based; parameters: dose 30 mg/kg, route oral; conditions: in vivo
Outline: (§2)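 Female C57BL/6Rj mice, 4−5 weeks old, fasted, given one oral gavage in PEG 200/MC 0.5% (25/75 v/v) at 0.3, 1 or 3 mg/mL. Intracardiac blood under isoflurane at 1, 3, 6 and 24 h into Li-heparin; n = 3 per time point. Methanol precipitation, LC−MS/MS against an eight-level calibration curve (LLOQ 4 ng/mL).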

Mus musculus [3] = test: In vivo inhibition of ATX in C57BL/6Rj mouse assessed as reduction in LPA 18:2 level in plasma at 30 mg/kg administered as single dose via oral gavage by LC-MS/MS analysis; type: functional; outline: as §1
[4] = Plasma concentration C57BL/6Rj mouse at 10 mg/kg administered as single dose via oral gavage after 24 hrs by LC-MS/MS analysis; type: ADME, organism-based; outline: as §2
Autotaxin [5] = target: Autotaxin (Mus musculus, UniProt Q9R1E6); test: Inhibition of ATX in mouse plasma assessed as reduction in LPA 18:2 production after 2 hrs by LC-MS/MS analysis
[6] = Plasma concentration in C57BL/6Rj mouse at 3 mg/kg administered as single dose via oral gavage after 24 hrs by LC-MS/MS analysis; type: ADME, organism-based; outline: as §2
[7] = Plasma clearance in dog at 1 mg/kg, iv; type: ADME, organism-based, Canis lupus familiaris
Outline: (§3)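 Dog: from 1 mg/kg oral and intravenous doses. Clearance taken from the intravenous arm.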

[8] = Cmax in C57BL/6Rj mouse at 3 mg/kg administered as single dose via oral gavage up to 24 hrs by LC-MS/MS analysis; type: ADME, organism-based; parameters: dose 3 mg/kg, route oral; conditions: in vivo; outline: as §2
Mus musculus [9] = test: Anti-fibrotic activity in BML-induced pulmonary fibrosis C57BL/6 mouse model assessed as reduction in […] 18:2 content in BALF at 30 mg/kg, po administered bid with 7.5 hrs interval between 2 doses for 21 days measured 2 hrs post last dose on day 21 by LC-MS/MS analysis relative to control; type: functional, organism-based
Outline: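 BLM model as above (intranasal 30 μg/50 μL, 21 days oral twice-daily dosing in PEG 200/0.5% MC), satellite groups. Bronchoalveolar lavage with two 0.5 mL ice-cold saline instillations, 2 h after a 30 mg/kg dose. LPA 18:2 by LC−MS/MS; PBS n = 9, BLM-vehicle n = 6, treated n = 7; mean ± SEM, one-way ANOVA with Dunnett's test.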

[10] = Protein binding to dog plasma; type: ADME, cell-free, Canis lupus familiaris; conditions: read-out: PPB
[11] = Tmax in C57BL/6Rj mouse at 10 mg/kg administered as single dose via oral gavage up to 24 hrs by LC-MS/MS analysis; type: ADME, organism-based; conditions: in vivo; outline: as §2
[12] = Tmax in C57BL/6Rj mouse at 30 mg/kg administered as single dose via oral gavage up to 24 hrs by LC-MS/MS analysis; type: ADME, organism-based; conditions: in vivo
Outline: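 Female C57BL/6Rj mice, 4−5 weeks old, given one oral gavage in PEG 200/MC 0.5% (25/75, v/v) at 3 mg/mL; fasted. Intracardiac blood under isoflurane at 1, 3, 6 and 24 h, Li-heparin. Methanol precipitation, LC−MS/MS against eight-level calibration, LLOQ 4 ng/mL. Plasma levels averaged over three mice; noncompartmental analysis for tmax.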

[13] = Oral bioavailability in rat at 5 mg/kg; type: ADME, organism-based; conditions: in vivo
Mus musculus [14] = test: In vivo inhibition of ATX in C57BL/6Rj mouse assessed as reduction in LPA 18:2 level in plasma at 10 mg/kg administered as single dose via oral gavage by LC-MS/MS analysis; type: functional; outline: as §1
[15] = Protein binding to human plasma; type: ADME, cell-free; conditions: read-out: PPB
[16] = Plasma clearance in rat at 1 mg/kg, iv; type: ADME, organism-based
[17] = Protein binding to rat plasma; type: ADME, cell-free; conditions: read-out: PPB
[18] = Plasma clearance in mouse at 1 mg/kg, iv; type: ADME, organism-based
[19] = Oral bioavailability in mouse at 5 mg/kg; type: ADME, organism-based; conditions: in vivo
Mus musculus [20] = test: In vivo inhibition of ATX in C57BL/6Rj mouse assessed as time for maximum reduction in LPA 18:2 at 30 mg/kg administered as single dose via oral gavage by LC-MS/MS analysis; type: functional; outline: as §1
[21] = Apparent terminal half life in C57BL/6Rj mouse at 10 mg/kg administered as single dose via oral gavage up to 24 hrs by LC-MS/MS analysis; type: ADME, organism-based; conditions: in vivo, read-out: betat1/2(app) (converted); outline: as §2
[22] = AUC (0 to 24 hrs) in C57BL/6Rj mouse at 10 mg/kg administered as single dose via oral gavage by LC-MS/MS analysis; type: ADME, organism-based; parameters: dose 10 mg/kg, time < 24 hr, route oral; conditions: in vivo; outline: as §2
Mus musculus [23] = test: Dose normalized Cmax in C57BL/6Rj mouse at 3 mg/kg administered as single dose via oral gavage up to 24 hrs by LC-MS/MS analysis; type: ADME, organism-based; conditions: in vivo; outline: as §2
Mus musculus [24] = test: Dose normalized AUC (0 to 24 hrs) in C57BL/6Rj mouse at 3 mg/kg administered as single dose via oral gavage by LC-MS/MS analysis; type: ADME, organism-based; conditions: in vivo; outline: as §2
Mus musculus [25] = test: Anti-fibrotic activity in BML-induced pulmonary fibrosis C57BL/6 mouse model assessed as reduction in fibrotic thickening of aveolar/bronchial walls at 10 to 30 mg/kg, po administered bid with 7.5 hrs interval between 2 doses for 21 days relative to control; type: functional, organism-based
Outline: (§4)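 Male C57Bl/6 mice, 11 weeks at delivery, anesthetized and given intranasal bleomycin 30 μg/50 μL; PBS controls. Oral dosing twice daily, 7.5 h apart, 10 mL/kg, from challenge day for 21 days: test agent in PEG 200/0.5% MC, pirfenidone in 0.5% CMC, vehicle controls; 14−24 mice per group. Lungs stained by Mallory method, scored 1–5 (Matsuse-modified Ashcroft) as mean of 10 low-power fields; group median, Mann−Whitney.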

Mus musculus [26] = test: Anti-fibrotic activity in BML-induced pulmonary fibrosis C57BL/6 mouse model assessed as reduction in fibrosis with damage of pulmonary structure at 10 to 30 mg/kg, po administered bid with 7.5 hrs interval between 2 doses for 21 days relative to control; type: functional, organism-based; outline: as §4
[27] = Plasma concentration in C57BL/6Rj mouse at 30 mg/kg administered as single dose via oral gavage after 24 hrs by LC-MS/MS analysis; type: ADME, organism-based; outline: as §2
Mus musculus [28] = test: Time at which plasma concentration reach in vitro mouse plasma IC50 in C57BL/6Rj mouse at 3 mg/kg, po administered as single dose via gavage
[29] = Oral bioavailability in dog at 1 mg/kg; type: ADME, organism-based, Canis lupus familiaris; conditions: in vivo; outline: as §3
[30] = Apparent terminal half life in C57BL/6Rj mouse at 30 mg/kg administered as single dose via oral gavage up to 24 hrs by LC-MS/MS analysis; type: ADME, organism-based; conditions: in vivo, read-out: betat1/2(app) (converted); outline: as §2
[31] = Tmax in C57BL/6Rj mouse at 3 mg/kg administered as single dose via oral gavage up to 24 hrs by LC-MS/MS analysis; type: ADME, organism-based; conditions: in vivo; outline: as §2
Cytochrome P450 3A4 = Cytochrome P450 3A4 (Homo sapiens, UniProt P08684); test: Time-dependent inhibition of human liver microsomes CYP3A4; type: ADME
Autotaxin [32] = target: Autotaxin (Rattus norvegicus, UniProt Q64610); test: Inhibition of ATX in rat plasma assessed as reduction in LPA 18:2 production after 2 hrs by LC-MS/MS analysis
Mus musculus [33] = test: Dose normalized Cmax in C57BL/6Rj mouse at 30 mg/kg administered as single dose via oral gavage up to 24 hrs by LC-MS/MS analysis; type: ADME, organism-based; conditions: in vivo; outline: as §2
[34] = AUC (0 to 24 hrs) in C57BL/6Rj mouse at 30 mg/kg administered as single dose via oral gavage by LC-MS/MS analysis; type: ADME, organism-based; parameters: dose 30 mg/kg, time < 24 hr, route oral; conditions: in vivo; outline: as §2
[35] = Apparent elimination half life in C57BL/6Rj mouse at 3 mg/kg administered as single dose via oral gavage up to 24 hrs by LC-MS/MS analysis; type: ADME, organism-based; conditions: in vivo, read-out: betat1/2(app) (converted); outline: as §2
[36] = Protein binding to mouse plasma; type: ADME, cell-free; conditions: read-out: PPB
Mus musculus [37] = test: Anti-fibrotic activity in BML-induced pulmonary fibrosis C57BL/6 mouse model assessed as reduction in fibrous area with severe distortion of lung structure at 10 to 30 mg/kg, po administered bid with 7.5 hrs interval between 2 doses for 21 days relative to control; type: functional, organism-based; outline: as §4
Mus musculus [38] = test: Anti-fibrotic activity in BML-induced pulmonary fibrosis C57BL/6 mouse model assessed as lung weight at 10 to 30 mg/kg, po administered bid with 7.5 hrs interval between 2 doses for 21 days relative to control; type: functional, organism-based
Mus musculus [39] = test: Dose normalized Cmax in C57BL/6Rj mouse at 10 mg/kg administered as single dose via oral gavage up to 24 hrs by LC-MS/MS analysis; type: ADME, organism-based; conditions: in vivo; outline: as §2
[40] = AUC (0 to 24 hrs) in C57BL/6Rj mouse at 3 mg/kg administered as single dose via oral gavage by LC-MS/MS analysis; type: ADME, organism-based; parameters: time < 24 hr, dose 3 mg/kg, route oral; conditions: in vivo; outline: as §2
Mus musculus [41] = test: In vivo inhibition of ATX in C57BL/6Rj mouse assessed as time for maximum reduction in LPA 18:2 at 10 mg/kg administered as single dose via oral gavage by LC-MS/MS analysis; type: functional; outline: as §1
Mus musculus [42] = test: Dose normalized AUC (0 to 24 hrs) in C57BL/6Rj mouse at 30 mg/kg administered as single dose via oral gavage by LC-MS/MS analysis; type: ADME, organism-based; conditions: in vivo; outline: as §2
Mus musculus [43] = test: Dose normalized AUC (0 to 24 hrs) in C57BL/6Rj mouse at 10 mg/kg administered as single dose via oral gavage by LC-MS/MS analysis; type: ADME, organism-based; conditions: in vivo; outline: as §2
Mus musculus [44] = test: In vivo inhibition of ATX in C57BL/6Rj mouse assessed as reduction in LPA 18:2 level in plasma at 3 mg/kg administered as single dose via oral gavage by LC-MS/MS analysis; type: functional; outline: as §1
[45] = Cmax in C57BL/6Rj mouse at 10 mg/kg administered as single dose via oral gavage up to 24 hrs by LC-MS/MS analysis; type: ADME, organism-based; parameters: dose 10 mg/kg, route oral; conditions: in vivo; outline: as §2

Sequence of Cytochrome P450 3A4 (P08684 whole entry): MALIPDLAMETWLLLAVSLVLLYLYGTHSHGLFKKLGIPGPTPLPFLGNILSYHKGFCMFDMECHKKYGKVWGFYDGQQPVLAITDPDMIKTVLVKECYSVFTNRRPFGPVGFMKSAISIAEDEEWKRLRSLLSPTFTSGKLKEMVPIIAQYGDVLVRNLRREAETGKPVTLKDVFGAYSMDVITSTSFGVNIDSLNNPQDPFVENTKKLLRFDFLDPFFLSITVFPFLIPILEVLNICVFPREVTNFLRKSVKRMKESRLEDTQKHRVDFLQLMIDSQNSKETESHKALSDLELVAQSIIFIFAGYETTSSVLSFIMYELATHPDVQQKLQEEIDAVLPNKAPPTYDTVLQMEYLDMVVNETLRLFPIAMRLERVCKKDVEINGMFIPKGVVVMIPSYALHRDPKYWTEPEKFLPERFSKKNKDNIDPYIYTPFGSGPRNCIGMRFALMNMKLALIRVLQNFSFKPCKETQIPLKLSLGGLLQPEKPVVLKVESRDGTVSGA

Cmax [2]: 21400 ng/mL
concentration at 24 h [4]: 4 ng/mL
IC50 (Autotaxin [5]): 418 nM
concentration at 24 h [6]: 1 ng/mL
clearance [7]: 2 mL/min/kg
Cmax [8]: 1080 ng/mL
fraction unbound [10]: < 0.01
Tmax [11]: 1 h
Tmax [12]: 1 h
bioavailability [13]: 37%
fraction unbound [15]: < 0.01
clearance [16]: 11.5 mL/min/kg
fraction unbound [17]: < 0.01
clearance [18]: 3.83 mL/min/kg
bioavailability [19]: 29%
half-life [21]: 2.22 h
AUC(0-t) at 24 h [22]: 20800 ng·h/mL
Cmax/dose (Mus musculus [23]): 358 ng/mL/(mg/kg)
AUC/dose (Mus musculus [24]): 1851 ng·h/mL/mg/kg
concentration at 24 h [27]: 295 ng/mL
bioavailability [29]: 63%
half-life [30]: 3.79 h
Tmax [31]: 3 h
TDI (Cytochrome P450 3A4): Not Active
IC50 (Autotaxin [32]): 542 nM
Cmax/dose (Mus musculus [33]): 712 ng/mL/(mg/kg)
AUC(0-t) at 24 h [34]: 101000 ng·h/mL
half-life [35]: 2.21 h
fraction unbound [36]: < 0.01
Cmax/dose (Mus musculus [39]): 436 ng/mL/(mg/kg)
AUC(0-t) at 24 h [40]: 5550 ng·h/mL
AUC/dose (Mus musculus [42]): 3374 ng·h/mL/mg/kg
AUC/dose (Mus musculus [43]): 2079 ng·h/mL/mg/kg
Cmax [45]: 4360 ng/mL
SMILES: CCc1nc2c(C)cc(N3CCN(CC(=O)N4CC(O)C4)CC3)cn2c1N(C)c1nc(-c2ccc(F)cc2)c(C#N)s1 [ZIRITAXESTAT]
Time (Mus musculus [1]): 3 h
inhibition in vivo at 30 mg/kg (Mus musculus [3]): 95.2%
Activity (Mus musculus [9]): Active
inhibition in vivo at 10 mg/kg (Mus musculus [14]): 90.9%
Time (Mus musculus [20]): 3 h
Activity (Mus musculus [25]): Active
Activity (Mus musculus [26]): Active
Time (Mus musculus [28]): 6 h
Activity (Mus musculus [37]): Active
Activity (Mus musculus [38]): Active
Time (Mus musculus [41]): 3 h
inhibition in vivo at 3 mg/kg (Mus musculus [44]): 83.6%
